Source: ChEMBL document CHEMBL1154304, “Triterpenoids and flavonoids from celery (Apium graveolens)” (J Nat Prod, 2009)

Test system: RAW264.7
Experiment: Antiinflammatory activity against mouse RAW264.7 cells assessed as inhibition of LPS-induced nitrite accumulation after 24 hrs by Griess reagent method
Format: functional, cell-based
Details: RAW264.7, 24 h
Procedure, shortened: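 RAW 264.7 mouse macrophages in RPMI 1640 with 10% heat-inactivated FBS, penicillin/streptomycin, seeded at 1×10^5 cells/well, adhered 2 h at 37 °C, 5% CO₂. LPS 1 μg/mL for 24 h with or without compounds in DMSO (0.2% v/v final). Nitrite in supernatant read with Griess reagent against sodium nitrite standards (0–100 μM). Inhibition is relative to LPS-only and untreated wells. MTT viability check run in parallel. Triplicate, mean ± SD of three experiments.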

## C[C@H]1[C@H](C)C(=O)C[C@]2(C)C[C@H](O)[C@]3(C)C(=CC(=O)[C@@H]4[C@@]5(C)C[C@H](O[C@@H]6O[C@H](CO)[C@@H](O)[C@H](O)[C@H]6O)[C@H](O)C(C)(C)[C@@H]5CC[C@]43C)[C@H]12
  IC50: > 20 µM

## O=C1C[C@@H](c2ccc(O)cc2)Oc2cc(O[C@@H]3O[C@H](CO)[C@@H](O)[C@H](O)[C@H]3O[C@@H]3OC[C@](O)(CO)[C@H]3O)cc(O)c21
  IC50: > 20 µM

## COc1cc(/C=C/C(=O)OC[C@@]2(O)CO[C@@H](O[C@H]3[C@H](Oc4cc(O)c5c(=O)cc(-c6ccc(O)cc6)oc5c4)O[C@H](CO)[C@@H](O)[C@@H]3O)[C@@H]2O)ccc1O
  IC50: > 20 µM

## O=c1c(O)c(-c2ccc(O)c(O)c2)oc2cc(O)cc(O)c12 [QUERCETIN]
  IC50: 11.4 µM

## O=c1cc(-c2ccc(O)cc2)oc2cc(O[C@@H]3O[C@H](CO)[C@@H](O)[C@H](O)[C@H]3O[C@@H]3OC[C@](O)(CO)[C@H]3O)cc(O)c12 [APIIN]
  IC50: > 20 µM

## COc1cc(/C=C/C(=O)OC[C@@]2(O)CO[C@@H](O[C@H]3[C@H](Oc4cc(O)c5c(=O)cc(-c6ccc(O)c(OC)c6)oc5c4)O[C@H](CO)[C@@H](O)[C@@H]3O)[C@@H]2O)ccc1O
  IC50: > 20 µM

## COc1cc(-c2cc(=O)c3c(O)cc(O[C@@H]4O[C@H](CO)[C@@H](O)[C@H](O)[C@H]4O)cc3o2)ccc1O
  IC50: > 20 µM

## C[C@H]1[C@H](C)C(=O)C[C@]2(C)C[C@H](O)[C@]3(C)C(=CC(=O)[C@@H]4[C@@]5(C)CC[C@H](O)[C@](C)(CO[C@@H]6O[C@H](CO)[C@@H](O)[C@H](O)[C@H]6O)[C@@H]5CC[C@]43C)[C@H]12
  IC50: > 20 µM

## COc1cc(/C=C/C(=O)OC[C@@]2(O)CO[C@@H](O[C@H]3[C@H](Oc4cc(O)c5c(=O)cc(-c6ccc(O)c(O)c6)oc5c4)O[C@H](CO)[C@@H](O)[C@@H]3O)[C@@H]2O)ccc1O
  IC50: > 20 µM

## O=c1cc(-c2ccc(O)cc2)oc2cc(O)cc(O)c12 [APIGENIN]
  IC50: 6.7 µM

## COc1cc(-c2cc(=O)c3c(O)cc(O)cc3o2)ccc1O [CHRYSOERIOL]
  IC50: 14.2 µM

## O=c1cc(-c2ccc(O)c(O)c2)oc2cc(O)cc(O)c12 [LUTEOLIN]
  IC50: 7.5 µM

## O=c1cc(-c2ccc(O)c(O)c2)oc2cc(O[C@@H]3O[C@H](CO)[C@@H](O)[C@H](O)[C@H]3O)cc(O)c12 [GALUTEOLIN]
  IC50: > 20 µM

## CC1(C)C[C@H]2C3=CC(=O)[C@@H]4[C@@]5(C)CC[C@H](O)[C@](C)(CO[C@@H]6O[C@H](CO)[C@@H](O)[C@H](O)[C@H]6O)[C@@H]5CC[C@@]4(C)[C@]3(C)[C@@H](O)C[C@@]2(C)CC1=O
  IC50: > 20 µM

## COc1cc(/C=C/C(=O)CC(=O)/C=C/c2ccc(O)c(OC)c2)ccc1O [CURCUMIN]
  IC50: 8.3 µM

## O=c1cc(-c2ccc(O)cc2)oc2cc(O[C@@H]3O[C@H](CO)[C@@H](O)[C@H](O)[C@H]3O)cc(O)c12 [APIGETRIN]
  IC50: > 20 µM
